Laboratory results reported in ChEMBL document CHEMBL2407075, “Sulphonamido-quinoxalines: search for anticancer agent” (Eur J Med Chem, 2013).

Experiments:
Assay type in all cases: functional
SF-539 = assay: Growth inhibition of human SF539 cells assessed as cell growth at 10^-8 M after 48 hrs by sulforhodamine B assay; details: SF-539, 48 h, read-out: Activity
NCI-H226 [1] = assay: Growth inhibition of human NCI-H226 cells assessed as cell growth at 10^-5 M after 48 hrs by sulforhodamine B assay; details: NCI-H226, 48 h, read-out: Activity
NCI-H23 = assay: Growth inhibition of human NCI-H23 cells assessed as cell growth at 10^-5 M after 48 hrs by sulforhodamine B assay; details: NCI-H23, 48 h, read-out: Activity
[2] = Growth inhibition of human EKVX cells assessed as cell growth at 10^-6 M after 48 hrs by sulforhodamine B assay; details: read-out: Activity
How it was run: (§1)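 Five-dose screen at NCI. Cells in RPMI 1640 with 5% FBS and 2 mM L-glutamine, seeded at 5000–40,000 cells/well and grown 24 h at 37 °C, 5% CO2 before dosing, with time-zero plates TCA-fixed. Drug diluted from DMSO stock to 0.01, 0.1, 1, 10 and 100 µM final, 48 h. Cells fixed with cold TCA (10% final), stained with 0.4% SRB and read at 515 nm. Percent growth from Tz, control and test absorbances; GI50, TGI and LC50 from dose-response curves.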

MDA-MB-435 [3] = assay: Growth inhibition of human MDA-MB-435 cells assessed as cell growth at 10^-7 M after 48 hrs by sulforhodamine B assay; details: MDA-MB-435, 48 h, read-out: Activity
IGROV-1 [4] = assay: Growth inhibition of human IGROV1 cells assessed as cell growth at 10^-7 M after 48 hrs by sulforhodamine B assay; details: IGROV-1, 48 h, read-out: Activity
HL-60(TB) [5] = assay: Growth inhibition of human HL-60(TB) cells after 48 hrs by sulforhodamine B assay; details: HL-60, 48 h; for CC50: read-out: LC50 (the source's name)
How it was run: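 Leukemia suspension cells in RPMI 1640 with 5% FBS and 2 mM L-glutamine were plated at 5000–40,000 cells/well and grown 24 h. Five concentrations (0.01–100 µM) were given for 48 h at 37 °C. Settled cells were fixed with 80% TCA (16% final) and SRB-stained, read at 515 nm. GI50 came from dose–response curves against time-zero and control plates.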

UO-31 = assay: Growth inhibition of human UO31 cells assessed as cell growth at 10^-7 M after 48 hrs by sulforhodamine B assay; details: UO-31, 48 h, read-out: Activity
IGROV-1 [6] = assay: Growth inhibition of human IGROV1 cells after 48 hrs by sulforhodamine B assay; details: IGROV-1, 48 h; for CC50: read-out: LC50 (the source's name)
How it was run: (§2)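 Adherent cells in RPMI 1640 with 5% FBS and 2 mM L-glutamine were plated at 5000–40,000 cells/well and grown 24 h. Five concentrations (0.01–100 µM, DMSO stock) were added for 48 h at 37 °C. Cells were fixed with cold TCA (10% final) and stained with SRB, read at 515 nm. GI50 came from log concentration–growth curves against time-zero and control plates.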

UACC-257 [7] = assay: Growth inhibition of human UACC257 cells after 48 hrs by sulforhodamine B assay; details: UACC-257, 48 h, read-out: LC50 (the source's name)
How it was run: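 NCI-60 screen. Cells grown in RPMI 1640 with 5% FBS and 2 mM L-glutamine, plated at 5000–40,000 cells/well and preincubated 24 h at 37 °C, 5% CO2. A time-zero plate is TCA-fixed at drug addition. DMSO stocks diluted in medium; five concentrations (0.01, 0.1, 1, 10, 100 µM). Exposure 48 h, then cold TCA fixation and 0.4% SRB staining, absorbance at 515 nm. GI50 is taken from the growth-percentage curve relative to time zero and control.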

MDA-MB-435 [8] = assay: Growth inhibition of human MDA-MB-435 cells after 48 hrs by sulforhodamine B assay; details: MDA-MB-435, 48 h, read-out: LC50 (the source's name); how it was run: as §2
RPMI-8226 = assay: Growth inhibition of human RPMI8226 cells assessed as cell growth at 10^-7 M after 48 hrs by sulforhodamine B assay; details: RPMI-8226, 48 h, read-out: Activity
KM12 = assay: Growth inhibition of human KM12 cells assessed as cell growth at 10^-6 M after 48 hrs by sulforhodamine B assay; details: KM12, 48 h, read-out: Activity
HCT-15 = assay: Growth inhibition of human HCT15 cells after 48 hrs by sulforhodamine B assay; details: HCT-15, 48 h; for CC50: read-out: LC50 (the source's name); how it was run: as §2
[9] = Growth inhibition of human Hs 578T cells assessed as cell growth at 10^-7 M after 48 hrs by sulforhodamine B assay; details: read-out: Activity; how it was run: as §1
BT-549 = assay: Growth inhibition of human BT549 cells after 48 hrs by sulforhodamine B assay; details: BT-549, 48 h; for CC50: read-out: LC50 (the source's name); how it was run: as §2
SR = assay: Growth inhibition of human SR cells assessed as cell growth at 10^-6 M after 48 hrs by sulforhodamine B assay; details: read-out: Activity
UACC-257 [10] = assay: Growth inhibition of human UACC257 cells assessed as cell growth at 10^-8 M after 48 hrs by sulforhodamine B assay; details: UACC-257, 48 h, read-out: Activity
HOP-62 = assay: Growth inhibition of human HOP62 cells assessed as cell growth at 10^-5 M after 48 hrs by sulforhodamine B assay; details: HOP-62, 48 h, read-out: Activity; how it was run: as §1
U-251 = assay: Growth inhibition of human U251 cells assessed as cell growth at 10^-5 M after 48 hrs by sulforhodamine B assay; details: U-251, 48 h, read-out: Activity
SF-268 = assay: Growth inhibition of human SF268 cells after 48 hrs by sulforhodamine B assay; details: SF-268, 48 h; for CC50: read-out: LC50 (the source's name); how it was run: as §2
SF-295 = assay: Growth inhibition of human SF295 cells assessed as cell growth at 10^-5 M after 48 hrs by sulforhodamine B assay; details: SF-295, 48 h, read-out: Activity
HL-60(TB) [11] = assay: Growth inhibition of human HL-60(TB) cells assessed as cell growth at 10^-4 M after 48 hrs by sulforhodamine B assay; details: HL-60, 48 h, read-out: Activity
How it was run: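 HL-60(TB) suspension cells were treated 48 h at 37 °C within the five-dose series (0.01–100 µM), fixed with 16% final TCA and SRB-stained, read at 515 nm. Percentage growth at each concentration = (Ti−Tz)/(C−Tz)×100, or (Ti−Tz)/Tz×100 when Ti<Tz, with time-zero (Tz) and untreated control (C) plates.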

NCI-H226 [12] = assay: Growth inhibition of human NCI-H226 cells assessed as cell growth at 10^-4 M after 48 hrs by sulforhodamine B assay; details: NCI-H226, 48 h, read-out: Activity
SW-620 = assay: Growth inhibition of human SW620 cells after 48 hrs by sulforhodamine B assay; details: SW-620, 48 h; for CC50: read-out: LC50 (the source's name); how it was run: as §2
Malme-3M = assay: Growth inhibition of human MALME-3M cells assessed as cell growth at 10^-7 M after 48 hrs by sulforhodamine B assay; details: read-out: Activity

| Compound | growth at 0.01 µM (SF-539) [%] | growth at 10 µM (NCI-H226 [1]) [%] | growth at 10 µM (NCI-H23) [%] | growth at 1 µM [2] [%] | growth at 0.1 µM (MDA-MB-435 [3]) [%] | growth at 0.1 µM (IGROV-1 [4]) [%] | GI50 (HL-60(TB) [5]) [nM] | CC50 (HL-60(TB) [5]) [µM] | growth at 0.1 µM (UO-31) [%] | TGI (IGROV-1 [6]) [µM] | CC50 (IGROV-1 [6]) [µM] | CC50 (UACC-257 [7]) [µM] | CC50 (MDA-MB-435 [8]) [µM] | growth at 0.1 µM (RPMI-8226) [%] | growth at 1 µM (KM12) [%] | TGI (HCT-15) [µM] | CC50 (HCT-15) [µM] | growth at 0.1 µM [9] [%] | CC50 (BT-549) [µM] | growth at 1 µM (SR) [%] | further results |
| --- | --- | --- | --- | --- | --- | --- | --- | --- | --- | --- | --- | --- | --- | --- | --- | --- | --- | --- | --- | --- | --- |
| O=S(=O)(Nc1ccc(Cl)cc1)c1ccc2nc(-c3ccccc3)c(-c3ccccc3)nc2c1 | 99 | -29 | 4 | 91 | 92 | 101 | 2090 | > 100 | 89 | > 100 | > 100 | > 100 | > 100 | 101 | 102 | > 100 | > 100 | 98 | > 100 | 81 | growth at 0.01 µM (UACC-257 [10]): 94%; growth at 10 µM (HOP-62): 13%; growth at 10 µM (U-251): -5%; TGI (SF-268): > 100 µM; CC50 (SF-268): > 100 µM; growth at 10 µM (SF-295): -53%; growth at 100 µM (HL-60(TB) [11]): 45%; growth at 100 µM (NCI-H226 [12]): 73%; TGI (SW-620): > 100 µM; CC50 (SW-620): > 100 µM; growth at 0.1 µM (Malme-3M): 99% |
| O=S(=O)(Nc1ccccn1)c1ccc2nc(-c3ccccc3)c(-c3ccccc3)nc2c1 | 96 | -35 | 4 | 89 | 102 | 104 | 1710 | > 100 | 88 | > 100 | > 100 | > 100 | > 100 | 104 | 99 | > 100 | > 100 | 94 | > 100 | 66 | GI50 (BT-549): 1580 nM; growth at 0.01 µM (UACC-257 [10]): 96%; growth at 10 µM (HOP-62): 16%; growth at 10 µM (U-251): 2%; TGI (SF-268): > 100 µM; CC50 (SF-268): > 100 µM; growth at 10 µM (SF-295): -56%; growth at 100 µM (HL-60(TB) [11]): 29%; growth at 100 µM (NCI-H226 [12]): 70%; TGI (SW-620): > 100 µM; CC50 (SW-620): > 100 µM; growth at 0.1 µM (Malme-3M): 107% |
